Reference: ChEMBL document CHEMBL4513216, “Probing the Open Global Health Chemical Diversity Library for Multistage-Active Starting Points for Next-Generation Antimalarials” (ACS Infect Dis, 2020)

Assay: Toxicity liver stage against HepG2, at 10uM
Assay type: cell-based
Set-up: test concentration 10 uM, cell line HepG2-A16-CD81EGFP
Conditions: human, HepG2-A16-CD81EGFP cells; read-out: INHIBITION
Summary of the method: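 Uninfected HepG2-A16-CD81EGFP cells, 3 × 10^3 per well, 1536-well, plated on prespotted compound at 10 μM final, parasite-free screening media added to match infected plates; puromycin 10 μM positive, DMSO 0.5% negative; run in parallel with 48 h PbLuc assay at 37 °C, 5% CO2; viability by CellTiter-Glo luminescence, normalized to controls.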

SMILES	cytotoxicity at 10 µM
COc1ccc(C(=O)C2CCCN(Cc3ccon3)C2)c(OC)c1 (stereo unspecified)	-4.46%
C1CCC(OCCN2CCN(CCOC3CCCCC3)CC2)CC1	-0.434%
Cc1ccc(CNC[C@H]2Cn3cc(-c4ccccc4)nc3CO2)cc1	-9.43%
Cn1nc(COCC2CC2)c2c1CCN(C(=O)c1ccno1)C2	6.8%
CNC(=O)[C@H]1CC[C@@H]2[C@@H](CCN2c2ncccn2)O1	6.25%
O=S(=O)(C1CC1)N1CC[C@]2(C[C@@H](OCC3CCOCC3)CO2)C1	8.13%
COC(=O)c1c(Cl)c(C2CC2)nc2onc(C)c12	10.1%
COc1cc([C@@H]2N[C@H](c3nccs3)Cc3ccsc32)cc(OC)c1OC	8.71%
CC(C)CNC(=O)C1(Cc2ccccc2-c2ccccc2)CCNC1 (stereo unspecified)	-17.8%
Cn1ccnc1C(=O)N1CCOC(Cc2ccc(Cl)cc2)C1 (stereo unspecified)	9.23%
Cn1nc(C2CCN(C(=O)c3cccs3)CC2)c2cccnc21	-8.72%
O=C(c1cnco1)N1C[C@@H]2CC[C@H](Oc3cccc(F)c3)[C@@H]2C1	-6.18%
Cc1ccc(C2CCCN2Cc2nc(-c3ccco3)no2)cc1 (stereo unspecified)	26.1%
Cc1nnc2n1CCN(Cc1nc3ccccc3o1)C2	-6.48%
N#CC1(NC(=O)Cc2cc(Cl)c3c(c2)OCCO3)CCC1	-8.05%
Cn1ccnc1CCNS(=O)(=O)c1ccc(Br)cc1	3.32%
O=C(NCCOc1ccccc1)c1ccc2c(c1)C(=O)NC2=O	4.98%
O=C(CNc1ccccc1Cl)Nc1cc(-n2cnnn2)ccc1F	-4.38%
COCC(C)NC(=O)CN1CCC2(CC1)OCCO2 (stereo unspecified)	7.3%
Cc1cccc(CNc2cncc(-n3cccn3)n2)c1	-7.09%
Cc1ccc(C(=O)NCCCS(C)(=O)=O)c(=O)[nH]1	-7.6%

SMILES	cytotoxicity at 10 µM
CCCn1nc2c(cc1=O)CN(Cc1cc(C)no1)CC2	-11.6%
Cc1noc(CN(Cc2cccs2)C2CC2)n1	-0.243%
CN(Cc1cnn(C)c1)C(=O)CN1CCCC1Cn1cncn1 (stereo unspecified)	12.6%
O=C(CCc1ccc(Cl)cc1)NC1CCN(c2cccc(F)c2)CC1	-5.99%
CC(C)OCCCNC(=O)c1cccnc1N1CCOCC1	10.5%
Cn1cc(NC(=O)NCc2ccoc2)ccc1=O	4.14%
CSCC(=O)N(C)Cc1ccccc1	-2.34%
Fc1ccc(NCc2nnsc2Cl)c(OC(F)F)c1	0.811%
CCCN(CC1CC1)S(=O)(=O)c1ccc(NC(C)=O)cc1	9.35%
CN1CCC(NC(=O)Cc2csc(C(C)(C)C)n2)CC1	-2.37%
CN(C)C(=O)CCNC(=O)NCc1ccc(Br)cc1Cl	2.96%
O=C(O)c1cccn1-c1ccc2c(c1)OCCO2	-7.48%
CN(CC1CC1)S(=O)(=O)c1ccc(C(F)(F)F)cc1C#N	2.95%
Cc1cc(C)n(-c2ccc(C(C)NS(=O)(=O)CCCS(C)(=O)=O)cc2)n1 (stereo unspecified)	7.04%
Cn1cc(C(=O)N2C[C@@H]3CN(S(C)(=O)=O)CCO[C@@H]3C2)cn1	8.9%
Cc1cc(C(=O)NC2CCc3c(ccc(=O)n3CCN(C)C)C2)no1 (stereo unspecified)	-0.58%
Cc1csc(CN2CCC3(CC2)COC(COc2ccccn2)C3)n1 (stereo unspecified)	-113%
COCC(=O)NCc1cc(=O)n2c(n1)CN(Cc1ccco1)CCC2	-89.3%
Cc1ccccc1C(=O)N1CC[C@@H]2CN(c3ncccn3)CCO[C@@H]2C1	-72.4%
CCOCC1CN(CC2CC2)Cc2cnn(C)c21 (stereo unspecified)	-90.4%
CN(Cc1cccnc1)CC1CNCc2nccn2C1 (stereo unspecified)	-77.2%

SMILES	cytotoxicity at 10 µM
CCS(=O)(=O)N1CCn2cc(CN(C)Cc3ccco3)nc2C1	-74.4%
COCCC(=O)N1CC2(CCN(Cc3ccncc3)CC2)C1	-66.6%
C[C@H]1CN(C(=O)c2cscn2)C[C@@]12CCN(c1ccsc1)C2=O	-80.7%
CN(Cc1cc(C(C)(C)C)n[nH]1)Cc1c[nH]nc1-c1ccc(F)cc1	-4.83%
O=S(=O)(NCc1ccccc1)Nc1cccc(Cn2cncn2)c1	5.91%
Cc1nc2c(C)cccc2cc1C(=O)N1CCC2(CCNCC2)CC1	-8.37%
O=C(Cn1[nH]c2ccccc2c1=O)N1CCCC(CC2CC2)(C(=O)O)C1 (stereo unspecified)	3.15%
Cc1nnsc1C(=O)N1CCN(C(=O)C2CCC2)[C@@H]2CS(=O)(=O)C[C@@H]21	-2%
Cc1ccc(C)c2c(C)c(C(=O)NCCCn3ccnn3)[nH]c12	-0.84%
Cc1ccc(N2CCCC(c3[nH]ncc3Cc3ccccc3)C2)nn1 (stereo unspecified)	10.4%
CCCSc1ncc(CN2CCN(C)C(=O)C2C)cn1 (stereo unspecified)	7.75%
Cc1nonc1CN1CC[C@@](O)(C2CCOCC2)[C@H](C)C1	7.31%
CC(=O)c1cc(CC(=O)N2CCN(CCOc3ccccc3)CC2)cs1	-5.48%
CCC(CO)N(Cc1ccccn1)Cc1ccc(-c2ccn[nH]2)s1 (stereo unspecified)	2.66%
CC1(C)CN(Cc2cc(C3CCCCC3)no2)CC[C@]1(C)O	-4.59%
COCc1nc(Cn2ncn3cccc3c2=O)no1	-8.98%
CCc1cnc(C)nc1N1CCC(Cc2cccc(C(=O)O)c2)C1 (stereo unspecified)	2.42%
CCN(CCO)C[C@@H]1CN(C(=O)c2sc3ccccc3c2C)C[C@@H]1CO	-10.6%
Cc1nccnc1N1C[C@H]2CN(C3CCOCC3)C[C@@]2(C(=O)O)C1	-6.93%
Cc1cc(N2CCC(CO)(CC3CCCCO3)CC2)c2ccccc2n1 (stereo unspecified)	4.46%
CCn1c(CC2CCN(C(=O)C3CNCCO3)CC2)nn(C)c1=O (stereo unspecified)	2.14%

SMILES	cytotoxicity at 10 µM
CCc1[nH]c2c(CNc3cncc(C(=O)N(C)C)n3)cc(F)cc2c1C	3.86%
NC(=O)c1ccc(OCCCN2CCC3(CC2)OCCCC3O)cc1 (stereo unspecified)	-1.18%
CC(C)N(C)C(=O)CN1CCCC(c2ccc(C(=O)O)cc2)C1 (stereo unspecified)	-7.74%
O=C(c1cccn1Cc1cccs1)N1CCN(C(=O)C2CC2)CC1	-6.59%
COc1ccc(-n2ccc(C(=O)N3CCC(C(N)=O)C3)n2)cc1 (stereo unspecified)	-6.04%
CSCC[C@H](N)c1nnc(SCC(=O)Nc2ccc(Br)cc2)o1	-2.15%
O=C(Nc1ccccc1)C1=NOC2(CCNCC2)C1	5.77%
O=C(c1cnccn1)N1CCN2C[C@H](Oc3cccc(F)c3)C[C@H]2C1	11.7%
Fc1cccc(CN2CCC3(CCN3c3ncccn3)C2)c1 (stereo unspecified)	15.3%
Cc1noc(C)c1CN1CC[C@H]2OCC[C@@]2(C(=O)N2CCOCC2)C1	-77.2%
CCn1ncc2c1C(COCC1CC1)N(Cc1c(C)noc1C)CC2 (stereo unspecified)	12.3%
c1cc(CO[C@@H]2CN(Cc3ccoc3)[C@@H]3CCCO[C@@H]32)ccn1	-102%
Cn1nc(Cn2ccnc2)c2c1CN(C(=O)c1ccoc1)C2	-58.9%
CCN1C[C@@H]2CN(c3cc(OC)ncn3)CCC[C@]2(C(=O)O)C1	-2.58%
CN(C)CC(=O)N1CCC2(CC1)CN(c1ccsc1)C(=O)CO2	10.1%
O=C(NCCN1CCOCC1)c1ccn(-c2ccc3ccccn23)n1	-0.735%
CCC(C)(C)NC(=O)c1ncn2c1CN(C)S(=O)(=O)c1ccccc1-2	-137%
Cc1ncc2c(n1)CN(C=C1NN=C(c3occc3C)O1)CC2	-2.7%
